The source made the active and inactive calls. The calls are words filed in the database; no cut-off is given here.
Legend:
D(3) dopamine receptor = D(3) dopamine receptor (Homo sapiens, UniProt P35462); experiment: Agonist activity at human recombinant dopamine D3 receptor expressed in CHO cells assessed as inhibition of forskolin-stimulated cAMP accumulation; format: functional, cell-based
D(2) dopamine receptor = D(2) dopamine receptor (Homo sapiens, UniProt P14416); experiment: Agonist activity at human recombinant dopamine D2 receptor expressed in rat pituitary cells assessed as inhibition of forskolin-stimulated cAMP accumulation; format: functional, cell-based, Pituitary gland cell
D(2) dopamine receptor, sequence (P14416 whole entry): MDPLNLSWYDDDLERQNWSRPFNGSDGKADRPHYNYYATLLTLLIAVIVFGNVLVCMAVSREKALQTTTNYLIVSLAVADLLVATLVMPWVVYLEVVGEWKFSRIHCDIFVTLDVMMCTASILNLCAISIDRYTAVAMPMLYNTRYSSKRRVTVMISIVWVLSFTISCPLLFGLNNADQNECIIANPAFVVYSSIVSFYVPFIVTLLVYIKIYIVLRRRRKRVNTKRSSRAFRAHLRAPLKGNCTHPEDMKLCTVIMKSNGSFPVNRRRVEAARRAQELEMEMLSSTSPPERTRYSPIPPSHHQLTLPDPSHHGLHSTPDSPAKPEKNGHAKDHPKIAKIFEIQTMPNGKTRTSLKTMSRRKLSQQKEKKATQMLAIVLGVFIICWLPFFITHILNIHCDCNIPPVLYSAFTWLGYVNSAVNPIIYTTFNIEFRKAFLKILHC

[1] = Apparent permeability across Caco-2 cells at 1 uM; format: ADME, cell-based; conditions: human
[2] = Tmax in rat at 2 mg/kg administered by intranasal route; format: ADME, organism-based; parameters: dose 2 mg/kg; conditions: in vivo, inhaled or intranasal
Procedure, shortened: (§1)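 Rat study: compound freshly prepared in saline. An intravenous reference dose of 1 mg/kg was given as a bolus. Intranasal doses of 0.5 and 2 mg/kg were given as 20 µl into one nostril by pipette.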

[3] = Dissociation constant, pKa of the compound; format: physicochemical
[4] = Solubility of the compound; format: physicochemical
Histamine H1 receptor = Histamine H1 receptor (Homo sapiens, UniProt P35367); experiment: Binding affinity to human histamine H1 receptor
Histamine H1 receptor, sequence (P35367 whole entry): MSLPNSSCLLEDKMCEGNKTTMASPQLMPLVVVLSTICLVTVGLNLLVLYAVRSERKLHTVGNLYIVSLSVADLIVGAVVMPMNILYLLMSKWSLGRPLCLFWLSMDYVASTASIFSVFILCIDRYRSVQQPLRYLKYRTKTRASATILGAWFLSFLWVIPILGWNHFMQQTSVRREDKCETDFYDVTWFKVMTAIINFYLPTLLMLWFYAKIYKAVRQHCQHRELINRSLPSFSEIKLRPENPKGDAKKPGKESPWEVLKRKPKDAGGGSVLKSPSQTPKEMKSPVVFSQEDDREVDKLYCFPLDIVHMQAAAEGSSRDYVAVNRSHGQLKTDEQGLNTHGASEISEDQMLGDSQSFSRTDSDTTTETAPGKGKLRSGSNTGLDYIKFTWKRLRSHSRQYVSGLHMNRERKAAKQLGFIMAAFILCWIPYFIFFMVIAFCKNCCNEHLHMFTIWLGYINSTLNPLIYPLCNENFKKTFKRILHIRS

Canis familiaris [5] = experiment: Effect on male erectile dysfunction in sc dosed dog; format: functional, Canis lupus familiaris
Procedure, shortened: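 Animal models of male erectile dysfunction, with multiple subcutaneous dosing; ED50 expressed as free drug concentration.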

[6] = Tmax in dog at 0.3 mg/kg; format: ADME, organism-based, Canis lupus familiaris; parameters: dose 0.3 mg/kg; conditions: in vivo
Procedure, shortened: (§2)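 Dogs, male (n = 2) and female (n = 2). Compound freshly prepared in saline. The intravenous reference was a 10-min infusion at 3 ml/kg/h of a 0.2 mg/ml solution, giving a final dose of 0.1 mg/kg. Intranasal doses of 0.1 and 0.3 mg/kg were given as 100 µl into one nostril by spray device.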

[7] = Protein binding in dog plasma; format: ADME, cell-free, Canis lupus familiaris; conditions: read-out: PB (converted)
[8] = Half life in rat at 2 mg/kg administered by intranasal route; format: ADME, organism-based; parameters: dose 2 mg/kg; conditions: in vivo, inhaled or intranasal; procedure, shortened: as §1
[9] = molecular target: T1, Muscarinic acetylcholine receptor M1 (Homo sapiens, UniProt P11229); experiment: Binding affinity to human muscarinic M1 receptor
T1 sequence (P11229 whole entry): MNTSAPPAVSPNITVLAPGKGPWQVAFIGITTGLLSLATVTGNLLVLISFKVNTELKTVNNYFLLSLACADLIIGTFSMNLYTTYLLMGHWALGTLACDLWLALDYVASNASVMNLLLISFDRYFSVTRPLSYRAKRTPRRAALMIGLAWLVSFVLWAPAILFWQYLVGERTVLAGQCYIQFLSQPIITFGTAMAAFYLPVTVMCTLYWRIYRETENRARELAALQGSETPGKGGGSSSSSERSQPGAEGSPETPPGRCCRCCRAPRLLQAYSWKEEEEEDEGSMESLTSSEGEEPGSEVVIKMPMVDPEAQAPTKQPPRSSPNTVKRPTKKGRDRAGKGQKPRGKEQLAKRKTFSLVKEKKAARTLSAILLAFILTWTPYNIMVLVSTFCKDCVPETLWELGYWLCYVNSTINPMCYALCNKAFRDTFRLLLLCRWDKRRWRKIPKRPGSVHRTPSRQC

[10] = Half life in dog at 0.3 mg/kg; format: ADME, organism-based, Canis lupus familiaris; parameters: dose 0.3 mg/kg; conditions: in vivo; procedure, shortened: as §2
D(1A) dopamine receptor = D(1A) dopamine receptor (Homo sapiens, UniProt P21728); experiment: Binding affinity to dopamine D1 receptor
D(1A) dopamine receptor, sequence (P21728 whole entry): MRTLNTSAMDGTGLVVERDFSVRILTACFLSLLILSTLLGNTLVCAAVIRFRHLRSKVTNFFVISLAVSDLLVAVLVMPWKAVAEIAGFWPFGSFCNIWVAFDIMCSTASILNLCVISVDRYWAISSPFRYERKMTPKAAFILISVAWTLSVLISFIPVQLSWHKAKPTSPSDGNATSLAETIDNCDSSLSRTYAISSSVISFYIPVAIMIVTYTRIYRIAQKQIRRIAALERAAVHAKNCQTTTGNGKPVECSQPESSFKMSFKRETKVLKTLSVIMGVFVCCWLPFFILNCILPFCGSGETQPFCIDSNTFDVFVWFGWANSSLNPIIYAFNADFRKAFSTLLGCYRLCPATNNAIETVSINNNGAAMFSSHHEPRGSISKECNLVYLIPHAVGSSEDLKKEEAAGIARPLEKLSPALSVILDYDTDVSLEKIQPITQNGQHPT
Procedure, shortened: (§3)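 Broad commercial ligand-binding panel profiling, including dopamine D1 and D5 receptors; reported as IC50.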

[11] = molecular target: T2, Alpha-2A adrenergic receptor (Homo sapiens, UniProt P08913); experiment: Binding affinity to human alpha-2A adrenergic receptor
T2 sequence (P08913 whole entry): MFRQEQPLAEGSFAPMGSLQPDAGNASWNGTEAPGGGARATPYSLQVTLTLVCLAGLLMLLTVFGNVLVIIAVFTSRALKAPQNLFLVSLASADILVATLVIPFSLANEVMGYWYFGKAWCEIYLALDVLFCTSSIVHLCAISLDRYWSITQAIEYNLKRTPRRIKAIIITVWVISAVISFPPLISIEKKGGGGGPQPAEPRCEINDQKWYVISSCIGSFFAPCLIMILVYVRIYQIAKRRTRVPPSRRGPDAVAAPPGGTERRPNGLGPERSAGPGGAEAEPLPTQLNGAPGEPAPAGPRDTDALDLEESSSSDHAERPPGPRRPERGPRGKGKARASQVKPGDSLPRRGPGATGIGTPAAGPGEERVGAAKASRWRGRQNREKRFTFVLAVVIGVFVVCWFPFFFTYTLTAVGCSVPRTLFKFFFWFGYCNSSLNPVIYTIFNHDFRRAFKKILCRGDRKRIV

Canis familiaris [12] = experiment: Toxicity in sc dog assessed as emesis upto […]; format: organism-based, Canis lupus familiaris; conditions: in vivo
[13] = molecular target: T3, 5-hydroxytryptamine receptor 1A (Homo sapiens, UniProt P08908); experiment: Antagonist activity at human recombinant 5HT1A receptor; format: functional
T3 sequence (P08908 whole entry): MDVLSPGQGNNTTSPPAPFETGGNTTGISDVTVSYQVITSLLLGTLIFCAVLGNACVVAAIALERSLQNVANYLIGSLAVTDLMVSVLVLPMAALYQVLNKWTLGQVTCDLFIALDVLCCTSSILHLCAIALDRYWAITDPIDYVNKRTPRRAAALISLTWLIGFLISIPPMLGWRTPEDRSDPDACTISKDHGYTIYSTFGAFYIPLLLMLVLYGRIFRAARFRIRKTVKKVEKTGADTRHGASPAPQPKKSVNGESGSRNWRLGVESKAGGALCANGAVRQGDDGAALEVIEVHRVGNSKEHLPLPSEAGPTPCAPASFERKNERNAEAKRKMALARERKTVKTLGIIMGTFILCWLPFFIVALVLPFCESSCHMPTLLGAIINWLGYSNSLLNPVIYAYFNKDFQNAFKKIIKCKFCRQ

[14] = molecular target: T4, 5-hydroxytryptamine receptor 1A (Homo sapiens) (UniProt P08908); experiment: Agonist activity at human recombinant 5HT1A at 1 uM; format: functional
T4 sequence (whole entry): T3 sequence (P08908 whole entry)

Canis familiaris [15] = experiment: Toxicity in sc dog assessed as hypotensive effects upto […]; format: organism-based, Canis lupus familiaris; conditions: in vivo
[16] = Stability in dog hepatocytes; format: ADME, cell-based, Liver, Hepatocyte
Procedure, shortened: (§4)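 Rat, dog and human hepatocyte incubations; read-out was the disappearance half-life of parent compound, in minutes.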

[17] = molecular target: T4, 5-hydroxytryptamine receptor 1A (Homo sapiens); experiment: Binding affinity to human 5HT1A receptor at 10 uM
Procedure, shortened: (§5)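 Single-concentration binding screen in the Cerep wide ligand profile panel at the human 5HT1A receptor. Read-out is percent binding activity at each test concentration.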

[18] = Protein binding in rat plasma; format: ADME, cell-free; conditions: read-out: PB (converted)
D(1B) dopamine receptor = D(1B) dopamine receptor (Homo sapiens, UniProt P21918); experiment: Binding affinity to dopamine D5 receptor; procedure, shortened: as §3
D(1B) dopamine receptor, sequence (P21918 whole entry): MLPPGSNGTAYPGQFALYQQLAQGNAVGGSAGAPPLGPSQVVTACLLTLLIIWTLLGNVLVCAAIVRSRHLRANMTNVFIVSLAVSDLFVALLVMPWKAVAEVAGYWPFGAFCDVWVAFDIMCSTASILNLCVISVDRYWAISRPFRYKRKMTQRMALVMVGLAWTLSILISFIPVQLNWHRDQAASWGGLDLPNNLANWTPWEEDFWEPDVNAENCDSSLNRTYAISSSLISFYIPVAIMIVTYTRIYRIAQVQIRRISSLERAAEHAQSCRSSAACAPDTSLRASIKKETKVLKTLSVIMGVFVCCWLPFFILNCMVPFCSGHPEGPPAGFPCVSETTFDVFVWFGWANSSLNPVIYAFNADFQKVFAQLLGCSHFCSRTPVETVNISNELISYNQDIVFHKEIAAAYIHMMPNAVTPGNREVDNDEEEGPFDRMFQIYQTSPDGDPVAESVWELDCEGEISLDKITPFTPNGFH

[19] = molecular target: Voltage-gated inwardly rectifying potassium channel KCNH2 (Homo sapiens, UniProt Q12809); experiment: Displacement of dofetilide from hERG
Voltage-gated inwardly rectifying potassium channel KCNH2, sequence (Q12809 whole entry): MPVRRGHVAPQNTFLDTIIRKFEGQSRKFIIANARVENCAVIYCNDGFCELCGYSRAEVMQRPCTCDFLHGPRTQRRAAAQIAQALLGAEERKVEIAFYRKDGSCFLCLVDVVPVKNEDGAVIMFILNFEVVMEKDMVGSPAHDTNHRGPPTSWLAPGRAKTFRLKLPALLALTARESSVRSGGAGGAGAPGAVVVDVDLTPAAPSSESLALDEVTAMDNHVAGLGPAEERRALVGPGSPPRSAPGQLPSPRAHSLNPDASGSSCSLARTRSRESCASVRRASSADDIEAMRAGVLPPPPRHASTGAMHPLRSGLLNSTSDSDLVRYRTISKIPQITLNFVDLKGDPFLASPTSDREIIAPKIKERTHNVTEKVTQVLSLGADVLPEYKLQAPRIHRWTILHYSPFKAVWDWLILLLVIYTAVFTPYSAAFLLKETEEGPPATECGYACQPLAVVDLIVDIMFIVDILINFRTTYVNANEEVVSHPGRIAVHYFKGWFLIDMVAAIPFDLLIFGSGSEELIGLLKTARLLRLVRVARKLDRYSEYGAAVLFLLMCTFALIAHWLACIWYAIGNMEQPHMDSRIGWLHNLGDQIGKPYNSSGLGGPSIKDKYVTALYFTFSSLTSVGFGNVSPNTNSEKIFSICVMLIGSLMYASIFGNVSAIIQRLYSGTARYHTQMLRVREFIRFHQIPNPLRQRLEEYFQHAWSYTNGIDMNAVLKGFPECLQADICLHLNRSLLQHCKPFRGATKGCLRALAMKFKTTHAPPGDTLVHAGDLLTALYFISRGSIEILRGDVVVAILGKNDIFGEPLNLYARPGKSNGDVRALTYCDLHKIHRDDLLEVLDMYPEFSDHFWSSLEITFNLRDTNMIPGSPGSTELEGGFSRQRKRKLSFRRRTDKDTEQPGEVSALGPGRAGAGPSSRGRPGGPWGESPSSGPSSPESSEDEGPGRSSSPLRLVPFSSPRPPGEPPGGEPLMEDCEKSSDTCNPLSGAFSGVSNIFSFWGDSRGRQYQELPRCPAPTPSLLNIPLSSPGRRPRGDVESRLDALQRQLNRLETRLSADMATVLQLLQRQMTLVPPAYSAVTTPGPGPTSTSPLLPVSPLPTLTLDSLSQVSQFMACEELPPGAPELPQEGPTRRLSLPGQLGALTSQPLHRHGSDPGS

[20] = Protein binding in human plasma; format: ADME, cell-free; conditions: read-out: PB (converted)
Canis familiaris [21] = experiment: Toxicity in sc dog assessed as nausea upto […]; format: organism-based, Canis lupus familiaris; conditions: in vivo
[22] = molecular target: T5, Alpha-1A adrenergic receptor (Rattus norvegicus, UniProt P43140); experiment: Binding affinity to rat alpha-1A adrenergic receptor
T5 sequence (P43140 whole entry): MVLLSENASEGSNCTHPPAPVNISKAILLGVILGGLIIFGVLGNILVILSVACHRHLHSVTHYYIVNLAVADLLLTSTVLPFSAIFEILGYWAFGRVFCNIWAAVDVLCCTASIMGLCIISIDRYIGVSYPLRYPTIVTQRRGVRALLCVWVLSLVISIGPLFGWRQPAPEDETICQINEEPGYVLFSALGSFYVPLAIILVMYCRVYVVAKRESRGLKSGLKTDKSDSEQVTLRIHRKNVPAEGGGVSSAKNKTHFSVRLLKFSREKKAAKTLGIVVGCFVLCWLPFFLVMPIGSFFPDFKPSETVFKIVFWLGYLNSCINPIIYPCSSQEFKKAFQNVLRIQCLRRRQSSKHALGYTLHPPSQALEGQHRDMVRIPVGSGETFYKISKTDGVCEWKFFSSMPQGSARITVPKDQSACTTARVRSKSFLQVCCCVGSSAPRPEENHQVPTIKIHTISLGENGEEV

[23] = Intranasal bioavailability in rat at 2 mg/kg; format: ADME, organism-based; conditions: in vivo, inhaled or intranasal; procedure, shortened: as §1
[24] = Stability in human hepatocytes; format: ADME, cell-based, Liver, Hepatocyte; procedure, shortened: as §4
[25] = Distribution coefficient, log D at pH 7.4; format: physicochemical; conditions: octanol/water
[26] = molecular target: T4, 5-hydroxytryptamine receptor 1A (Homo sapiens); experiment: Binding affinity to human 5HT1A receptor at 100 nM; procedure, shortened: as §5
[27] = molecular target: 5-hydroxytryptamine receptor 2A (Rattus norvegicus, UniProt P14842); experiment: Binding affinity to rat 5HT2A receptor
5-hydroxytryptamine receptor 2A, sequence (P14842 whole entry): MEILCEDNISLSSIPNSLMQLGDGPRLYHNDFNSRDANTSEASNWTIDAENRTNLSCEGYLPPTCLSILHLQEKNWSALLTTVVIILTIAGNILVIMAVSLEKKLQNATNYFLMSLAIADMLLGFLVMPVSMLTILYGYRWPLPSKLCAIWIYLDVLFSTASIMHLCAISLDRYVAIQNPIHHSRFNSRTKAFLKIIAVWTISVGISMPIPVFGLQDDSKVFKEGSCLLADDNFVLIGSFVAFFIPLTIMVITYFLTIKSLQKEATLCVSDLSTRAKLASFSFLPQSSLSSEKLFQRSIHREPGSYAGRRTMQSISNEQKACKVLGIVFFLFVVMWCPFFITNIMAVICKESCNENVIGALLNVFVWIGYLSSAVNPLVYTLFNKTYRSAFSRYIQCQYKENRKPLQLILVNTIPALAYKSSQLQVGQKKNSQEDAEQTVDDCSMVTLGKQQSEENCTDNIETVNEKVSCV

[28] = Stability in rat hepatocytes; format: ADME, cell-based, Liver, Hepatocyte; procedure, shortened: as §4
[29] = Intranasal bioavailability in dog at 0.3 mg/kg; format: ADME, organism-based, Canis lupus familiaris; conditions: in vivo, inhaled or intranasal; procedure, shortened: as §2

D(3) dopamine receptor, sequence (P35462 whole entry): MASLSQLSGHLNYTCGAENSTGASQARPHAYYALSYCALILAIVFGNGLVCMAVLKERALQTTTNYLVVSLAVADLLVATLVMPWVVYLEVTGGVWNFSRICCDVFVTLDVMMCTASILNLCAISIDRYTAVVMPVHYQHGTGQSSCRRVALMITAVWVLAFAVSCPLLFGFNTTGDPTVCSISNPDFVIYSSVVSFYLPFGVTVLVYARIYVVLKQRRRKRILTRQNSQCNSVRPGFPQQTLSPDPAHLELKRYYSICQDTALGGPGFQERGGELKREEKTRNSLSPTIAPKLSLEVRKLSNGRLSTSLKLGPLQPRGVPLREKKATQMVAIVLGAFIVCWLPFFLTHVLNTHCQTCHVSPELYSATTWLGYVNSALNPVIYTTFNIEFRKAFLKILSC

CCCN1CCOC(c2ccc(O)c(NS(C)(=O)=O)c2)C1 (stereo unspecified)
EC50 (D(3) dopamine receptor): > 1 µM

CCCN1CCOC(c2cccc(CO)c2)C1 (stereo unspecified)
EC50 (D(3) dopamine receptor): > 1 µM

CCCN1CCOC(c2ccc(O)c(-n3cnnc3)c2)C1 (stereo unspecified)
EC50 (D(3) dopamine receptor): > 1 µM

CCCN1CCOC(c2cccc(-c3ncc[nH]3)c2)C1 (stereo unspecified)
EC50 (D(2) dopamine receptor): > 10 µM | EC50 (D(3) dopamine receptor): > 1 µM

CCCN1CCOC(c2cccc(OC)c2)C1 (stereo unspecified)
EC50 (D(2) dopamine receptor): > 10 µM | EC50 (D(3) dopamine receptor): > 1 µM

CCCN1CCOC(c2ccc(CO)c(O)c2)C1 (stereo unspecified)
EC50 (D(3) dopamine receptor): > 5.9 µM

CCCN1CCOC(c2cccc(S(C)(=O)=O)c2)C1 (stereo unspecified)
EC50 (D(2) dopamine receptor): > 10 µM | EC50 (D(3) dopamine receptor): > 1 µM

CCCN1CCOC(c2cccc(Cl)c2)C1 (stereo unspecified)
EC50 (D(2) dopamine receptor): > 10 µM | EC50 (D(3) dopamine receptor): > 2.8 µM

CCCN1CCO[C@H](c2cccc(O)c2)C1
Papp at 1 µM [1]: 38 ×10⁻⁶ cm/s | Tmax [2]: 5 min | pKa [3]: 7.4 | solubility [4]: > 1000 mg/mL | Ki (Histamine H1 receptor): > 2 µM | ED50 (Canis familiaris [5]): 0.0002 µM | Tmax [6]: 5 min | fraction unbound [7]: 0.24 | half-life [8]: 18 min | Ki [9]: > 1 µM | half-life [10]: 96 min | EC50 (D(2) dopamine receptor): > 10 µM | IC50 (D(1A) dopamine receptor): > 10 µM | Ki [11]: > 1 µM | Activity (Canis familiaris [12]): Non-toxic | IC50 [13]: > 20 µM | Activity [14]: inactive | Activity (Canis familiaris [15]): Non-toxic | half-life [16]: 18 min | Activity [17]: 95% | fraction unbound [18]: 0.59 | IC50 (D(1B) dopamine receptor): > 10 µM | Ki [19]: > 4 µM | fraction unbound [20]: 0.35 | Activity (Canis familiaris [21]): Non-toxic | Ki [22]: > 1 µM | bioavailability [23]: 20% | half-life [24]: 61 min | logD [25]: 1 | EC50 (D(3) dopamine receptor): 0.008 µM | Emax (D(3) dopamine receptor): > 90% | Activity [26]: 16% | Ki [27]: 0.97 µM | half-life [28]: 28 min | bioavailability [29]: 33%

CCCN1CCOC(c2ccc(O)c(C(N)=O)c2)C1 (stereo unspecified)
EC50 (D(3) dopamine receptor): 0.427 µM

CCCN1CCC[C@@H]2Cc3nc(N)ncc3C[C@H]21 [QUINELORANE]
EC50 (D(2) dopamine receptor): 0.002 µM

CCCN1CCOC(c2cccc(SC)c2)C1 (stereo unspecified)
EC50 (D(2) dopamine receptor): > 10 µM | EC50 (D(3) dopamine receptor): > 1 µM
